# Assays:
# Rattus norvegicus [1] = test: Cmax in female Sprague-Dawley rat plasma treated with [14C]sunitinib at 5 mg/kg, iv administered as single dose by LC/MS/MS analysis; type: ADME, organism-based; parameters: dose 5 mg/kg, dosed compound name [14C]Sunitinib, route intravenous; details: in vivo
# Method in brief: (§1)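 Single dose of [14C]sunitinib L-malate as free base, 50 µCi/kg. IV dose was 5 mg/kg by tail vein in 5 females. Oral dose was 15 mg/kg by gavage in 3 females and 3 males. Total radioactivity was by scintillation counting. […] Cmax was read from raw data, t½ by log-linear regression, AUC by linear trapezoidal rule.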
# Rattus norvegicus [2] = test: AUC (0 to infinity) in female Sprague-Dawley rat plasma treated with [14C]sunitinib at 15 mg/kg, po administered as single dose by LC/MS/MS analysis; type: ADME, organism-based; parameters: time infinity, dose 15 mg/kg, dosed compound name [14C]Sunitinib, route oral; details: in vivo; method in brief: as §1
# [3] = Drug excretion in feces of human treated with [14C]sunitinib at 50 mg, po administered as single dose by liquid scintillation counting; details: in vivo
# [4] = Drug excretion in urine of female cynomolgus monkey treated with [14C]sunitinib at 6 mg/kg, po administered as single dose by liquid scintillation counting; type: ADME, organism-based, Macaca fascicularis; parameters: dose 6 mg/kg, dosed compound name [14C]Sunitinib, route oral; details: in vivo
# Method in brief: (§2)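 Cynomolgus monkeys given one oral gavage dose of [14C]sunitinib L-malate, 6 mg/kg (37 µCi/kg). Urine collected at 0-4, 4-8 and 8-24 h, feces at 0-8 and 8-24 h, then both daily to 14 days; samples stored at -80 °C. Duplicate urine aliquots counted by liquid scintillation; homogenized feces combusted before counting.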
# [5] = Drug excretion in urine of human treated with [14C]sunitinib at 50 mg, po administered as single dose by liquid scintillation counting; details: in vivo
# Rattus norvegicus [6] = test: Apparent terminal half life in male Sprague-Dawley rat plasma treated with [14C]sunitinib at 15 mg/kg, po administered as single dose by LC/MS/MS analysis; type: ADME, organism-based; parameters: dose 15 mg/kg, dosed compound name [14C]Sunitinib, route oral; details: in vivo; method in brief: as §1
# Homo sapiens [7] = test: Cmax in human plasma treated with [14C]sunitinib at 50 mg, po administered as single dose by LC/MS/MS analysis; type: ADME, organism-based; parameters: dose 50 mg, route oral, dosed compound name [14C]Sunitinib; details: in vivo
# Method in brief: (§3)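 Open-label phase I study in 8 subjects given one 50 mg oral dose of [14C]sunitinib (100 µCi). Plasma total radioactivity was counted by scintillation on triplicate 0.25 mL aliquots. Sunitinib was quantified by LC-MS-MS. Noncompartmental analysis: Cmax read directly, terminal t½ = ln(2)/slope of the log-concentration regression, AUC by linear trapezoidal rule to the last detectable concentration.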
# Cynomolgus monkey [8] = test: Cmax in female cynomolgus monkey plasma treated with [14C]sunitinib at 6 mg/kg, po administered as single dose by LC/MS/MS analysis; type: ADME, organism-based, Macaca fascicularis; parameters: dose 6 mg/kg, dosed compound name [14C]Sunitinib, route oral; details: in vivo
# Method in brief: (§4)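 Cynomolgus monkeys of both sexes received one oral gavage of [14C]sunitinib L-malate at 6 mg/kg (37 µCi/kg). Femoral-vein blood was taken into heparin from 0.5 to 336 h. Plasma was kept cold and protected from light, then stored at -80 °C. Total radioactivity was by scintillation counting and sunitinib by methanol-extraction LC-MS-MS. Cmax was from raw data, t½ from the log-linear terminal slope, AUC(0-∞) by linear trapezoidal rule.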
# Rattus norvegicus [9] = test: Cmax in male Sprague-Dawley rat plasma treated with [14C]sunitinib at 15 mg/kg, po administered as single dose by LC/MS/MS analysis; type: ADME, organism-based; parameters: dose 15 mg/kg, dosed compound name [14C]Sunitinib, route oral; details: in vivo; method in brief: as §1
# Homo sapiens [10] = test: Tmax in human plasma treated with [14C]sunitinib at 50 mg, po administered as single dose by LC/MS/MS analysis; type: ADME, organism-based; parameters: dosed compound name [14C]Sunitinib; details: in vivo
# Cynomolgus monkey [11] = test: Cmax in male cynomolgus monkey plasma treated with [14C]sunitinib at 6 mg/kg, po administered as single dose by LC/MS/MS analysis; type: ADME, organism-based, Macaca fascicularis; parameters: dose 6 mg/kg, dosed compound name [14C]Sunitinib, route oral; details: in vivo; method in brief: as §4
# [12] = Retention time of compound by LC/MS/MS analysis; type: physicochemical; parameters: dosed compound name [14C]Sunitinib
# Rattus norvegicus [13] = test: Cmax in female Sprague-Dawley rat plasma treated with [14C]sunitinib at 15 mg/kg, po administered as single dose by LC/MS/MS analysis; type: ADME, organism-based; parameters: dose 15 mg/kg, dosed compound name [14C]Sunitinib, route oral; details: in vivo; method in brief: as §1
# Rattus norvegicus [14] = test: Tmax in male Sprague-Dawley rat plasma treated with [14C]sunitinib at 15 mg/kg, po administered as single dose by LC/MS/MS analysis; type: ADME, organism-based; parameters: dose 15 mg/kg, dosed compound name [14C]Sunitinib, route oral; details: in vivo
# Rattus norvegicus [15] = test: Apparent terminal half life in female Sprague-Dawley rat plasma treated with [14C]sunitinib at 15 mg/kg, po administered as single dose by LC/MS/MS analysis; type: ADME, organism-based; parameters: dose 15 mg/kg, dosed compound name [14C]Sunitinib, route oral; details: in vivo; method in brief: as §1
# [16] = Drug excretion in feces of female Sprague-Dawley rat treated with [14C]sunitinib at 5 mg/kg, iv administered as single dose by liquid scintillation counting; type: ADME, organism-based; parameters: dose 5 mg/kg, dosed compound name [14C]Sunitinib, route intravenous; details: in vivo
# Method in brief: (§5)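 Five female rats given a single tail-vein bolus of [14C]sunitinib L-malate, 5 mg/kg free base equivalents (50 µCi/kg). Urine and feces collected over 0-72 h into dry-ice cooled containers. Urine counted directly by liquid scintillation; feces homogenized and combusted in oxygen before counting. Expired air also monitored.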
# Homo sapiens [17] = test: Terminal half life in human plasma treated with [14C]sunitinib at 50 mg, po administered as single dose by LC/MS/MS analysis; type: ADME, organism-based; parameters: dosed compound name [14C]Sunitinib; details: in vivo
# Cynomolgus monkey [18] = test: AUC (0 to infinity) in female cynomolgus monkey plasma treated with [14C]sunitinib at 6 mg/kg, po administered as single dose by LC/MS/MS analysis; type: ADME, organism-based, Macaca fascicularis; parameters: time infinity, dose 6 mg/kg, dosed compound name [14C]Sunitinib, route oral; details: in vivo; method in brief: as §4
# Cynomolgus monkey [19] = test: AUC (0 to infinity) in male cynomolgus monkey plasma treated with [14C]sunitinib at 6 mg/kg, po administered as single dose by LC/MS/MS analysis; type: ADME, organism-based, Macaca fascicularis; parameters: time infinity, dose 6 mg/kg, dosed compound name [14C]Sunitinib, route oral; details: in vivo; method in brief: as §4
# Rattus norvegicus [20] = test: AUC (0 to infinity) in female Sprague-Dawley rat plasma treated with [14C]sunitinib at 5 mg/kg, iv administered as single dose by LC/MS/MS analysis; type: ADME, organism-based; parameters: time infinity, dose 5 mg/kg, dosed compound name [14C]Sunitinib, route intravenous; details: in vivo; method in brief: as §1
# [21] = Drug excretion in urine of female Sprague-Dawley rat treated with [14C]sunitinib at 15 mg/kg, po administered as single dose by liquid scintillation counting; type: ADME, organism-based; parameters: dose 15 mg/kg, dosed compound name [14C]Sunitinib, route oral; details: in vivo
# Method in brief: (§6)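 Female and male rats given one oral gavage dose, 15 mg/kg free base equivalents (50 µCi/kg). Urine and feces collected on dry ice, protected from light, over 0-4, 4-8 and 8-24 h, then daily to 72 h. Urine aliquots counted by liquid scintillation; homogenized feces combusted in oxygen before counting. Counts 5 min, external quench correction.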
# Rattus norvegicus [22] = test: Tmax in female Sprague-Dawley rat plasma treated with [14C]sunitinib at 15 mg/kg, po administered as single dose by LC/MS/MS analysis; type: ADME, organism-based; parameters: dose 15 mg/kg, dosed compound name [14C]Sunitinib, route oral; details: in vivo
# [23] = Drug excretion in feces of female Sprague-Dawley rat treated with [14C]sunitinib at 15 mg/kg, po administered as single dose by liquid scintillation counting; type: ADME, organism-based; parameters: dose 15 mg/kg, dosed compound name [14C]Sunitinib, route oral; details: in vivo; method in brief: as §6
# [24] = Drug excretion in feces of male Sprague-Dawley rat treated with [14C]sunitinib at 15 mg/kg, po administered as single dose by liquid scintillation counting; type: ADME, organism-based; parameters: dose 15 mg/kg, dosed compound name [14C]Sunitinib, route oral; details: in vivo; method in brief: as §6
# Cynomolgus monkey [25] = test: Tmax in female cynomolgus monkey plasma treated with [14C]sunitinib at 6 mg/kg, po administered as single dose by LC/MS/MS analysis; type: ADME, organism-based, Macaca fascicularis; parameters: dose 6 mg/kg, dosed compound name [14C]Sunitinib, route oral; details: in vivo
# Cynomolgus monkey [26] = test: Terminal half life in male cynomolgus monkey plasma treated with [14C]sunitinib at 6 mg/kg, po administered as single dose by LC/MS/MS analysis; type: ADME, organism-based, Macaca fascicularis; parameters: dose 6 mg/kg, dosed compound name [14C]Sunitinib, route oral; details: in vivo
# Rattus norvegicus [27] = test: Apparent terminal half life in female Sprague-Dawley rat plasma treated with [14C]sunitinib at 5 mg/kg, iv administered as single dose by LC/MS/MS analysis; type: ADME, organism-based; parameters: dose 5 mg/kg, dosed compound name [14C]Sunitinib, route intravenous; details: in vivo; method in brief: as §1
# Homo sapiens [28] = test: AUC (0 to infinity) in human plasma treated with [14C]sunitinib at 50 mg, po administered as single dose by LC/MS/MS analysis; type: ADME, organism-based; parameters: dose 50 mg, time infinity, route oral, dosed compound name [14C]Sunitinib; details: in vivo; method in brief: as §3
# Rattus norvegicus [29] = test: Tmax in female Sprague-Dawley rat plasma treated with [14C]sunitinib at 5 mg/kg, iv administered as single dose by LC/MS/MS analysis; type: ADME, organism-based; parameters: dose 5 mg/kg, dosed compound name [14C]Sunitinib, route intravenous; details: in vivo
# Cynomolgus monkey [30] = test: Tmax in male cynomolgus monkey plasma treated with [14C]sunitinib at 6 mg/kg, po administered as single dose by LC/MS/MS analysis; type: ADME, organism-based, Macaca fascicularis; parameters: dose 6 mg/kg, dosed compound name [14C]Sunitinib, route oral; details: in vivo
# [31] = Drug excretion in urine of male cynomolgus monkey treated with [14C]sunitinib at 6 mg/kg, po administered as single dose by liquid scintillation counting; type: ADME, organism-based, Macaca fascicularis; parameters: dose 6 mg/kg, dosed compound name [14C]Sunitinib, route oral; details: in vivo; method in brief: as §2
# [32] = Drug excretion in urine of female Sprague-Dawley rat treated with [14C]sunitinib at 5 mg/kg, iv administered as single dose by liquid scintillation counting; type: ADME, organism-based; parameters: dose 5 mg/kg, dosed compound name [14C]Sunitinib, route intravenous; details: in vivo; method in brief: as §5
# Rattus norvegicus [33] = test: AUC (0 to infinity) in male Sprague-Dawley rat plasma treated with [14C]sunitinib at 15 mg/kg, po administered as single dose by LC/MS/MS analysis; type: ADME, organism-based; parameters: time infinity, dose 15 mg/kg, dosed compound name [14C]Sunitinib, route oral; details: in vivo; method in brief: as §1
# Cynomolgus monkey [34] = test: Terminal half life in female cynomolgus monkey plasma treated with [14C]sunitinib at 6 mg/kg, po administered as single dose by LC/MS/MS analysis; type: ADME, organism-based, Macaca fascicularis; parameters: dose 6 mg/kg, dosed compound name [14C]Sunitinib, route oral; details: in vivo
# [35] = Drug excretion in urine of male Sprague-Dawley rat treated with [14C]sunitinib at 15 mg/kg, po administered as single dose by liquid scintillation counting; type: ADME, organism-based; parameters: dose 15 mg/kg, dosed compound name [14C]Sunitinib, route oral; details: in vivo; method in brief: as §6
# [36] = Drug excretion in feces of female cynomolgus monkey treated with [14C]sunitinib at 6 mg/kg, po administered as single dose by liquid scintillation counting; type: ADME, organism-based, Macaca fascicularis; parameters: dose 6 mg/kg, dosed compound name [14C]Sunitinib, route oral; details: in vivo; method in brief: as §2
# [37] = Drug excretion in feces of male cynomolgus monkey treated with [14C]sunitinib at 6 mg/kg, po administered as single dose by liquid scintillation counting; type: ADME, organism-based, Macaca fascicularis; parameters: dose 6 mg/kg, dosed compound name [14C]Sunitinib, route oral; details: in vivo; method in brief: as §2
smiles,measurement,setting,value
CCNCCNC(=O)c1c(C)[nH]c(/C=C2\C(=O)Nc3ccc(F)cc32)c1C,Cmax,Rattus norvegicus [1],450 ng/mL
same,AUC,Rattus norvegicus [2],37225 ng·h/mL
same,Compound recovery,[3],25%
same,Compound recovery,[4],1.4%
same,Compound recovery,[5],6.9%
same,t1/2 lambda z,Rattus norvegicus [6],7.1 h
same,Cmax,Homo sapiens [7],6.2 ng/mL
same,Cmax,Cynomolgus monkey [8],54 ng/mL
same,Cmax,Rattus norvegicus [9],4561 ng/mL
same,Tmax,Homo sapiens [10],6.7 h
same,Cmax,Cynomolgus monkey [11],67 ng/mL
same,Retention_time,[12],2.5 min
same,Cmax,Rattus norvegicus [13],1412 ng/mL
same,Tmax,Rattus norvegicus [14],6 h
same,t1/2 lambda z,Rattus norvegicus [15],9 h
same,Compound recovery,[16],18.5%
same,beta t1/2,Homo sapiens [17],93.2 h
same,AUC,Cynomolgus monkey [18],1272 ng·h/mL
same,AUC,Cynomolgus monkey [19],1383 ng·h/mL
same,AUC,Rattus norvegicus [20],6724 ng·h/mL
same,Compound recovery,[21],1.4%
same,Tmax,Rattus norvegicus [22],7 h
same,Compound recovery,[23],32.1%
same,Compound recovery,[24],21%
same,Tmax,Cynomolgus monkey [25],7 h
same,beta t1/2,Cynomolgus monkey [26],19 h
same,t1/2 lambda z,Rattus norvegicus [27],8.4 h
same,AUC,Homo sapiens [28],592.6 ng·h/mL
same,Tmax,Rattus norvegicus [29],3 h
same,Tmax,Cynomolgus monkey [30],8 h
same,Compound recovery,[31],1.1%
same,Compound recovery,[32],0.5%
same,AUC,Rattus norvegicus [33],68854 ng·h/mL
same,beta t1/2,Cynomolgus monkey [34],19 h
same,Compound recovery,[35],1.7%
CCN(CC)CCNC(=O)c1c(C)[nH]c(/C=C2\C(=O)Nc3ccc(O)cc32)c1C,Compound recovery,[36],5.9%
same,Compound recovery,[16],6.1%
same,Compound recovery,[37],6.3%
same,Compound recovery,[23],3.5%
same,Compound recovery,[24],4.3%
